Results as given in ChEMBL document CHEMBL3525944, “Nonlinear pharmacokinetics of 5-methoxy-N,N-dimethyltryptamine in mice” (Drug Metab Dispos, 2011).

Tests used:
Mus musculus [1] = test: Dose normalized AUC (0 to infinity) in CYP2D6-humanized transgenic FVB/N mouse at 2 mg/kg, ip by LC-MS/MS analysis; type: ADME, organism-based; design: dose 2 mg/kg, route intraperitoneal; conditions: in vivo
[2] = Cmax in wild-type FVB/N mouse at 20 mg/kg, ip by LC-MS/MS analysis; type: ADME, organism-based; design: dose 20 mg/kg, route intraperitoneal; conditions: in vivo
Mus musculus [3] = test: Dose normalized AUC (0 to infinity) in CYP2D6-humanized transgenic FVB/N mouse at 2 mg/kg, iv by LC-MS/MS analysis; type: ADME, organism-based; design: dose 2 mg/kg, route intravenous; conditions: in vivo
Mus musculus [4] = test: AUC (0 to infinity) in wild-type FVB/N mouse at 10 mg/kg, iv by LC-MS/MS analysis; type: ADME, organism-based, Plasma; design: dose 10 mg/kg, route intravenous, time infinity; conditions: in vivo
[5] = Bioavailability in CYP2D6-humanized transgenic FVB/N mouse at 2 mg/kg, ip by LC-MS/MS analysis; type: ADME, organism-based; conditions: in vivo
[6] = Ratio of drug level in brain to serum in wild-type FVB/N mouse at 10 mg/kg, ip by LC-MS/MS analysis; type: ADME, organism-based; design: dose 10 mg/kg, route intraperitoneal
In short: (§1)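 Mice dosed i.p. with 5-MeO-DMT in saline and killed at 20, 30 or 60 min. Brain homogenized in ice-cold saline and extracted liquid-liquid; serum processed by acetonitrile precipitation. Both quantified by LC-MS/MS (brain range 4.1-3000 nM). Ratio is brain over serum concentration at the same time point.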

Mus musculus [7] = test: AUC (0 to infinity) in wild-type FVB/N mouse at 2 mg/kg, iv by LC-MS/MS analysis; type: ADME, organism-based, Plasma; design: time infinity, dose 2 mg/kg, route intravenous; conditions: in vivo
[8] = Tmax in CYP2D6-humanized transgenic FVB/N mouse at 10 mg/kg, ip by LC-MS/MS analysis; type: ADME, organism-based; design: dose 10 mg/kg, route intraperitoneal; conditions: in vivo
In short: (§2)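 Male 8-week FVB/N wild-type or CYP2D6-humanized mice given 5-MeO-DMT oxalate in saline i.p. at 10 µL/g body weight. Serum sampled 0-180 min, N = 4 per time point, processed by acetonitrile protein precipitation with internal standard, quantified by LC-MS/MS. Tmax taken as observed from composite mean serum concentration-time data.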

Brain [9] = test: Stability in wild-type FVB/N mouse brain at -80 degC; type: ADME
In short: (§3)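 Pilot test of 5-MeO-DMT in mouse brain homogenate (ice-cold saline) stored at -80°C over one year, quantified by LC-MS/MS after liquid-liquid extraction.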

Mus musculus [10] = test: AUC (0 to infinity) in CYP2D6-humanized transgenic FVB/N mouse at 2 mg/kg, iv by LC-MS/MS analysis; type: ADME, organism-based, Plasma; design: time infinity, dose 2 mg/kg, route intravenous; conditions: in vivo
[11] = Cmax in CYP2D6-humanized transgenic FVB/N mouse at 2 mg/kg, ip by LC-MS/MS analysis; type: ADME, organism-based; design: dose 2 mg/kg, route intraperitoneal; conditions: in vivo
[12] = Bioavailability in wild-type FVB/N mouse at 10 mg/kg, ip by LC-MS/MS analysis; type: ADME, organism-based; conditions: in vivo
[13] = Ratio of drug level in brain to serum in wild-type FVB/N mouse at 20 mg/kg, ip by LC-MS/MS analysis; type: ADME, organism-based; design: dose 20 mg/kg, route intraperitoneal; in short: as §1
Brain [14] = test: Stability in CYP2D6-humanized transgenic FVB/N mouse brain at -80 degC; type: ADME; in short: as §3
Serum [15] = test: Drug uptake in CYP2D6-humanized transgenic FVB/N mouse serum by LC-MS/MS analysis; type: ADME, cell-free; conditions: read-out: Drug uptake
[16] = Clearance in CYP2D6-humanized transgenic FVB/N mouse at 2 mg/kg, iv by LC-MS/MS analysis; type: ADME, organism-based; design: dose 2 mg/kg, route intravenous; conditions: in vivo
Mus musculus [17] = test: Dose normalized AUC (0 to infinity) in wild-type FVB/N mouse at 2 mg/kg, iv by LC-MS/MS analysis; type: ADME, organism-based; design: dose 2 mg/kg, route intravenous; conditions: in vivo
Mus musculus [18] = test: Dose normalized AUC (0 to infinity) in wild-type FVB/N mouse at 20 mg/kg, iv by LC-MS/MS analysis; type: ADME, organism-based; design: dose 20 mg/kg, route intravenous; conditions: in vivo
Mus musculus [19] = test: AUC (0 to infinity) in CYP2D6-humanized transgenic FVB/N mouse at 10 mg/kg, ip by LC-MS/MS analysis; type: ADME, organism-based, Plasma; design: time infinity, dose 10 mg/kg, route intraperitoneal; conditions: in vivo
Mus musculus [20] = test: AUC (0 to infinity) in CYP2D6-humanized transgenic FVB/N mouse at 2 mg/kg, ip by LC-MS/MS analysis; type: ADME, organism-based, Plasma; design: time infinity, dose 2 mg/kg, route intraperitoneal; conditions: in vivo
Mus musculus [21] = test: Dose normalized AUC (0 to infinity) in CYP2D6-humanized transgenic FVB/N mouse at 20 mg/kg, ip by LC-MS/MS analysis; type: ADME, organism-based; design: dose 20 mg/kg, route intraperitoneal; conditions: in vivo
[22] = Volume of distribution at steady state in CYP2D6-humanized transgenic FVB/N mouse at 10 mg/kg, iv by LC-MS/MS analysis; type: ADME, organism-based; design: dose 10 mg/kg, route intravenous; conditions: in vivo, read-out: Vdss
In short: (§4)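 Male 8-week FVB/N wild-type or CYP2D6-humanized mice (25-30 g) given 5-MeO-DMT oxalate in saline i.v. at 5 µL/g body weight. Serum collected 0-180 min, N = 3 per time point, proteins precipitated with ice-cold acetonitrile containing internal standard, LC-MS/MS. Noncompartmental analysis of composite mean data; t1/2 = 0.693/terminal slope; Vss = CL×AUMC/AUC, CL = dose/AUC0→∞.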

[23] = Half life in CYP2D6-humanized transgenic FVB/N mouse at 10 mg/kg, iv by LC-MS/MS analysis; type: ADME, organism-based; design: dose 10 mg/kg, route intravenous; conditions: in vivo
[24] = Bioavailability in CYP2D6-humanized transgenic FVB/N mouse at 20 mg/kg, ip by LC-MS/MS analysis; type: ADME, organism-based; conditions: in vivo
[25] = Ratio of drug level in brain to serum in CYP2D6-humanized transgenic FVB/N mouse at 10 mg/kg, ip by LC-MS/MS analysis; type: ADME, organism-based; design: dose 10 mg/kg, route intraperitoneal; in short: as §1
[26] = Half life in wild-type FVB/N mouse at 2 mg/kg, iv by LC-MS/MS analysis; type: ADME, organism-based; design: dose 2 mg/kg, route intravenous; conditions: in vivo; in short: as §4
[27] = Tmax in wild-type FVB/N mouse at 20 mg/kg, ip by LC-MS/MS analysis; type: ADME, organism-based; design: dose 20 mg/kg, route intraperitoneal; conditions: in vivo; in short: as §2
[28] = Bioavailability in wild-type FVB/N mouse at 2 mg/kg, ip by LC-MS/MS analysis; type: ADME, organism-based; conditions: in vivo
[29] = Toxicity in mouse; type: organism-based; conditions: in vivo
Mus musculus [30] = test: AUC (0 to infinity) in CYP2D6-humanized transgenic FVB/N mouse at 20 mg/kg, ip by LC-MS/MS analysis; type: ADME, organism-based, Plasma; design: time infinity, dose 20 mg/kg, route intraperitoneal; conditions: in vivo
[31] = Tmax in CYP2D6-humanized transgenic FVB/N mouse at 2 mg/kg, ip by LC-MS/MS analysis; type: ADME, organism-based; design: dose 2 mg/kg, route intraperitoneal; conditions: in vivo; in short: as §2
[32] = Half life in CYP2D6-humanized transgenic FVB/N mouse at 20 mg/kg, iv by LC-MS/MS analysis; type: ADME, organism-based; design: dose 20 mg/kg, route intravenous; conditions: in vivo
Serum [33] = test: Drug uptake in wild-type FVB/N mouse serum by LC-MS/MS analysis; type: ADME, cell-free; conditions: read-out: Drug uptake
Mus musculus [34] = test: AUC (0 to infinity) in wild-type FVB/N mouse at 10 mg/kg, ip by LC-MS/MS analysis; type: ADME, organism-based, Plasma; design: time infinity, dose 10 mg/kg, route intraperitoneal; conditions: in vivo
Mus musculus [35] = test: Dose normalized AUC (0 to infinity) in wild-type FVB/N mouse at 2 mg/kg, ip by LC-MS/MS analysis; type: ADME, organism-based; design: dose 2 mg/kg, route intraperitoneal; conditions: in vivo
Mus musculus [36] = test: AUC (0 to infinity) in CYP2D6-humanized transgenic FVB/N mouse at 20 mg/kg, iv by LC-MS/MS analysis; type: ADME, organism-based, Plasma; design: time infinity, dose 20 mg/kg, route intravenous; conditions: in vivo

COc1ccc2[nH]cc(CCN(C)C)c2c1.O=C(O)C(=O)O
AUC/dose (Mus musculus [1]): 2.28 kg·min/L
Cmax [2]: 15800 nM
AUC/dose (Mus musculus [3]): 5.36 kg·min/L
AUC (Mus musculus [4]): 487 µmol·min/L
bioavailability [5]: 42.5%
Kp [6]: 1.8
AUC (Mus musculus [7]): 47.6 µmol·min/L
Tmax [8]: 5 min
Stability (Brain [9]): > 1 yr
AUC (Mus musculus [10]): 49.1 µmol·min/L
Cmax [11]: 1010 nM
bioavailability [12]: 47.3%
Kp [13]: 2.7
Stability (Brain [14]): > 1 yr
concentration (Serum [15]): 4.1 nM
clearance [16]: 190 mL/min/kg
AUC/dose (Mus musculus [17]): 5.19 kg·min/L
AUC/dose (Mus musculus [18]): 10 kg·min/L
AUC (Mus musculus [19]): 225 µmol·min/L
AUC (Mus musculus [20]): 20.9 µmol·min/L
AUC/dose (Mus musculus [21]): 6.2 kg·min/L
Vd [22]: 1.68 L/kg
half-life [23]: 12 min
bioavailability [24]: 65.6%
Kp [25]: 1.2
half-life [26]: 9.2 min
Tmax [27]: 5 min
bioavailability [28]: 52.2%
LD50 [29]: 48 mg/kg
AUC (Mus musculus [30]): 569 µmol·min/L
Tmax [31]: 3 min
half-life [32]: 12 min
concentration (Serum [33]): 4.1 nM
AUC (Mus musculus [34]): 231 µmol·min/L
AUC/dose (Mus musculus [35]): 2.71 kg·min/L
AUC (Mus musculus [36]): 866 µmol·min/L
